Measured values reported in ChEMBL document CHEMBL1221386, “Synthesis and pharmacological evaluation of 3-aryl-3-azolylpropan-1-amines as selective triple serotonin/norepinephrine/dopamine reuptake inhibitors” (Bioorg Med Chem Lett, 2010).

Columns and labels:
Mus musculus [1] = experiment: Antidepressant activity in po dosed mouse assessed as reduction of mobility time by forced swimming test; type: functional
In short: (§1)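 Mouse forced swimming test with oral dosing. Read-out is immobility time, expressed as % reduction of immobility. Minimal effective dose is the lowest dose with p <0.05. ED50 is given with 95% confidence limits. Doses are in mg/kg.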

[2] = Half life in human liver microsomes; type: ADME, Microsome
In short: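 Metabolic stability in human or rat liver microsomes. Half-lives measurable up to 60 min.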

[3] = target: T1, Sodium-dependent dopamine transporter (Homo sapiens, UniProt Q01959); experiment: Inhibition of dopamine reuptake at human dopamine transporter expressed in CHO cells; type: cell-based
T1 sequence (Q01959 whole entry): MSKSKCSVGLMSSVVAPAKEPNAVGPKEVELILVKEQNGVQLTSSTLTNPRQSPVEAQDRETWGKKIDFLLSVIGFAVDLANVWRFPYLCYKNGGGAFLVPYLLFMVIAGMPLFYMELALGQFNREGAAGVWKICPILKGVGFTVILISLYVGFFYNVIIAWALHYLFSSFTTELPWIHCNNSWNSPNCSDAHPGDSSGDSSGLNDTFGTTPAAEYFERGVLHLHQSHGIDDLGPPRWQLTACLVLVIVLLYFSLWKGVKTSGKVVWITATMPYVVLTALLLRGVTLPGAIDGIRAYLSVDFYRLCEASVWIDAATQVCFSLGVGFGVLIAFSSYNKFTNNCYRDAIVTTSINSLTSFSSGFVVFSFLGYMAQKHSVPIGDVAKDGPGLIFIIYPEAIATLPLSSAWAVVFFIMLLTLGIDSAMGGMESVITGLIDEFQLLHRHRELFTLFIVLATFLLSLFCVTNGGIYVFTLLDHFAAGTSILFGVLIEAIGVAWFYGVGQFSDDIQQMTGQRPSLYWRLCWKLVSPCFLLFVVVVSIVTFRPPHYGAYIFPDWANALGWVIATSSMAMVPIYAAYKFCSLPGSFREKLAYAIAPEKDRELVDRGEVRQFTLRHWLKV
In short: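 CHO-K1 cells stably expressing human DAT, assayed for [3H]DA uptake in duplicate. Nomifensine served as standard. IC50 determined.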

[4] = target: Sodium-dependent serotonin transporter (Homo sapiens, UniProt P31645); experiment: Inhibition of serotonin reuptake at human SERT expressed in HEK293 cells; type: cell-based
Chain of Sodium-dependent serotonin transporter (P31645 whole entry): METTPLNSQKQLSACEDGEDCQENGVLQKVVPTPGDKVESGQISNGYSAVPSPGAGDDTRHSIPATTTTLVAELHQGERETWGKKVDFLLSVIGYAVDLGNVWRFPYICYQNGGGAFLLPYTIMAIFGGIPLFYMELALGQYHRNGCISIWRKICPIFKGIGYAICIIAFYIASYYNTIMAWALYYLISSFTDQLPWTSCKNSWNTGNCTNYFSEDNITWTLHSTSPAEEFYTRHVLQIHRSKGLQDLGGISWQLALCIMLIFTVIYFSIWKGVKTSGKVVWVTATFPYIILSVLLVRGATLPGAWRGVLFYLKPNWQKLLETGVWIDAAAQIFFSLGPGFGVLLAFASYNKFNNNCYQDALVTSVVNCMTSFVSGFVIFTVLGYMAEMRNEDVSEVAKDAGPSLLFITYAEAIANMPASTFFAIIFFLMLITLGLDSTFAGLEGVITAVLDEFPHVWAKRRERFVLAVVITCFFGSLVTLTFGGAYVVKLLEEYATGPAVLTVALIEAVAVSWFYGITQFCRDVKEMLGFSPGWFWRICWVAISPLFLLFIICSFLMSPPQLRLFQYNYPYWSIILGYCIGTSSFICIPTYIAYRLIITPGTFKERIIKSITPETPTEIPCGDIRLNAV

[5] = target: Sodium-dependent noradrenaline transporter (Homo sapiens, UniProt P23975); experiment: Inhibition of norepinephrine reuptake at human NET expressed in MDCK cells; type: cell-based
Chain of Sodium-dependent noradrenaline transporter (P23975 whole entry): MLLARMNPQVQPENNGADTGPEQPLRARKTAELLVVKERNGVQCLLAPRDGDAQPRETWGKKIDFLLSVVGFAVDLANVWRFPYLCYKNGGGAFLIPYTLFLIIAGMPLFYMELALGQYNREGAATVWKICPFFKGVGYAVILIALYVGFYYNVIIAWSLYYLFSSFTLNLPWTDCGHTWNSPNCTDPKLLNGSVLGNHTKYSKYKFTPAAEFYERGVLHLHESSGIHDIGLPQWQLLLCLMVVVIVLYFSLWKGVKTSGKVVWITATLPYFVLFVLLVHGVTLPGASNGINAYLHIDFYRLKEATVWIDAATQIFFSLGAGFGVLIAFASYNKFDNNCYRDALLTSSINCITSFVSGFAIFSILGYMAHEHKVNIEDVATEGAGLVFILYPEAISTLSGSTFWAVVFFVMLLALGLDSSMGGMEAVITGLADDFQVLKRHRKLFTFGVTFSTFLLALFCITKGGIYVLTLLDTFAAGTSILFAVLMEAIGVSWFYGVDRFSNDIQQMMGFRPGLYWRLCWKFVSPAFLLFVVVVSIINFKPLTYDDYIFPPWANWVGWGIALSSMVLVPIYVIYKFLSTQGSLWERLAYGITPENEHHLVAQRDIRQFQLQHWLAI

Mus musculus [6] = experiment: Potentiation of […]-induced serotonin syndrome like behavior in mouse at 30 mg/kg, po; type: functional
In short: (§2)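 Mice, oral dosing. For serotonin potentiation, 5-hydroxytryptophan (5-HTP, serotonin precursor) is given to induce serotonin syndrome-like head twitch/stereotypy counts. Response is expressed as % potentiation relative to control group (0%). Minimal effective dose is the lowest dose reaching p <0.05. Doses are in mg/kg.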

Mus musculus [7] = experiment: Potentiation of […]-induced serotonin syndrome like behavior in po dosed mouse; type: functional; details: read-out: MED; in short: as §2
Mus musculus [8] = experiment: Antidepressant activity in po dosed mouse assessed as reduction of mobility time by tail suspension test; type: functional; details: read-out: MED
In short: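 Mouse tail suspension test with oral dose–response. Read-out is immobility time, reported as % reduction of immobility. Minimal effective dose is the lowest dose giving p <0.05. Doses are in mg/kg.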

Mus musculus [9] = experiment: Antidepressant activity in mouse assessed as change in locomotion at 90 mg/kg, po; type: functional
Mus musculus [10] = experiment: Antidepressant activity in mouse assessed as change in locomotion at 150 mg/kg, po; type: functional
In short: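 Spontaneous locomotor activity in mice measured 1 h after oral dosing. Expressed relative to the control group set at 100%.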

Mus musculus [11] = experiment: Antidepressant activity in mouse assessed as reduction of mobility time by forced swimming test at 10 mg/kg, po; type: functional; design: scale not given: the % may be the effect or the level left; in short: as §1
[12] = target: Histamine H1 receptor (Homo sapiens) (UniProt P35367); experiment: Inhibition of histamine H1 receptor at 10 uM
[13] = target: Muscarinic acetylcholine receptor M3 (Homo sapiens) (UniProt P20309); experiment: Inhibition of muscarinic M3 receptor at 10 uM
Chain of Muscarinic acetylcholine receptor M3 (Homo sapiens) (P20309 whole entry, looked up): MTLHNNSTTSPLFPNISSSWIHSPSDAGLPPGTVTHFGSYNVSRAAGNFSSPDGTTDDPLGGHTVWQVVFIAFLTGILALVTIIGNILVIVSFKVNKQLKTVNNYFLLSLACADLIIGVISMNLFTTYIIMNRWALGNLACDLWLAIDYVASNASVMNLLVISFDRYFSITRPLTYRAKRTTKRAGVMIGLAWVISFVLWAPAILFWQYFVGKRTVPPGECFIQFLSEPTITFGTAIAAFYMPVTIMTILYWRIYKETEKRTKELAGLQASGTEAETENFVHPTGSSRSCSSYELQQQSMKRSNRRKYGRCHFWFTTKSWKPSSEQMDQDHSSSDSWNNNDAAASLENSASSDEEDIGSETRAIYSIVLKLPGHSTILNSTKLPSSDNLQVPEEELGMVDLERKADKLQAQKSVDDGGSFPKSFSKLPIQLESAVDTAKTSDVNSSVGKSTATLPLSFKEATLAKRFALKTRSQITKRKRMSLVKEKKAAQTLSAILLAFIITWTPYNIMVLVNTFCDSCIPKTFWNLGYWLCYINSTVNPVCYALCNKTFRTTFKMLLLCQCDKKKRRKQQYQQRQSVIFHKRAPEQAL

[14] = target: T2, 5-hydroxytryptamine receptor 2C (Homo sapiens) (UniProt P28335); experiment: Inhibition of 5HT2C receptor at 10 uM
T2 sequence (whole entry): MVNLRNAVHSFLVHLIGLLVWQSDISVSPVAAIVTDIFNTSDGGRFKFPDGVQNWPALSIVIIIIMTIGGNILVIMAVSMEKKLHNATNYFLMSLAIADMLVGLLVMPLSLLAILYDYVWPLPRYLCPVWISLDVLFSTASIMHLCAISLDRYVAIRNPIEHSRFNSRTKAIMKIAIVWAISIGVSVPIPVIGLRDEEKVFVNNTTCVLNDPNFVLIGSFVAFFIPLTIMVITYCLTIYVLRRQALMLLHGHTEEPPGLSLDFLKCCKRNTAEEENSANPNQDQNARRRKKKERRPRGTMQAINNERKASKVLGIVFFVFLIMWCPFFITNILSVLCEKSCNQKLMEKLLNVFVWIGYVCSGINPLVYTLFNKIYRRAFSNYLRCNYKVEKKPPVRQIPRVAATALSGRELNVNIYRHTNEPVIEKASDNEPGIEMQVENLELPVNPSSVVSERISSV

Cytochrome P450 1A2 = target: T3, Cytochrome P450 1A2 (Homo sapiens, UniProt P05177); experiment: Inhibition of CYP1A2; type: ADME
T3 sequence (P05177 whole entry): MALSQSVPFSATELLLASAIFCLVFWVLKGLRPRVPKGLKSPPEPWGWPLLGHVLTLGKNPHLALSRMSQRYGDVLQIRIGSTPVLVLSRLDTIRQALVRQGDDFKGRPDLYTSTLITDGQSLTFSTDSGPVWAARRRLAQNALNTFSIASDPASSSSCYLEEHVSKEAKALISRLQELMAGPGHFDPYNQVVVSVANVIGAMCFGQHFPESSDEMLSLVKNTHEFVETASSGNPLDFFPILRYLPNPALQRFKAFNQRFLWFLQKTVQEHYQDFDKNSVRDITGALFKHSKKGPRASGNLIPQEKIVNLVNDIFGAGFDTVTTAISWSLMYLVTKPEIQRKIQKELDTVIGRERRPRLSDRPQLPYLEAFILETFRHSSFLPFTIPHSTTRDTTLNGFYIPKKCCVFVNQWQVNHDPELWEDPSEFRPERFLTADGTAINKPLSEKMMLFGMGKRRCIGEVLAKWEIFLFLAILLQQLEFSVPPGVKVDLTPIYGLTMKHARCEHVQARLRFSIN

Cytochrome P450 2C9 = Cytochrome P450 2C9 (Homo sapiens, UniProt P11712); experiment: Inhibition of CYP2C9; type: ADME
Chain of Cytochrome P450 2C9 (P11712 whole entry): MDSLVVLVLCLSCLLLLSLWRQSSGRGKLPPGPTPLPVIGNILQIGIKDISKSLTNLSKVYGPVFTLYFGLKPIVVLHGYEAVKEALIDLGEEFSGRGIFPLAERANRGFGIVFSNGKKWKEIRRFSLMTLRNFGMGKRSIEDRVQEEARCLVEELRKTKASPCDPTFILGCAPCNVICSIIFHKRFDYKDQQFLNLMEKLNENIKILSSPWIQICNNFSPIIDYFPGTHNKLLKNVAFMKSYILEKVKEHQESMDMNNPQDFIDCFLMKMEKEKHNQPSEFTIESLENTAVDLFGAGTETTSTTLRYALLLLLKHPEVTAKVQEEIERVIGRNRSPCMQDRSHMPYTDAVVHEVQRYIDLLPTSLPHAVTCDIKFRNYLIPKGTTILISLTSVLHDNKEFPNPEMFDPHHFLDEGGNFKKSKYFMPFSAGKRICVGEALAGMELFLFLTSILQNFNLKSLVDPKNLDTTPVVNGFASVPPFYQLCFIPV

Cytochrome P450 2C19 = Cytochrome P450 2C19 (Homo sapiens, UniProt P33261); experiment: Inhibition of CYP2C19; type: ADME
Chain of Cytochrome P450 2C19 (P33261 whole entry): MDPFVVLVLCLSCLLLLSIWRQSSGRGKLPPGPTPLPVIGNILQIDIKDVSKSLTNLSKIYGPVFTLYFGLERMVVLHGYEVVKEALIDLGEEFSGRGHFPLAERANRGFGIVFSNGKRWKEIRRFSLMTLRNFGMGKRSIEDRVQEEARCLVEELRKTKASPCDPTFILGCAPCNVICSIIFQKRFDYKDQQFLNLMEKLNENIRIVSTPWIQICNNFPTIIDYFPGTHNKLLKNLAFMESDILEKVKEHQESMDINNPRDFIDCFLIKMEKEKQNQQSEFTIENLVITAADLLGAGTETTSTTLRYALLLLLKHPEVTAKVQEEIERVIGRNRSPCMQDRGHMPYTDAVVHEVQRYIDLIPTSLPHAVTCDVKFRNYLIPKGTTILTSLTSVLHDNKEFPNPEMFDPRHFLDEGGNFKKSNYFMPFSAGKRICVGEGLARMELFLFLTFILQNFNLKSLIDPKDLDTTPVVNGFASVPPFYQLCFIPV

Cytochrome P450 3A4 = Cytochrome P450 3A4 (Homo sapiens, UniProt P08684); experiment: Inhibition of CYP3A4; type: ADME
Chain of Cytochrome P450 3A4 (P08684 whole entry): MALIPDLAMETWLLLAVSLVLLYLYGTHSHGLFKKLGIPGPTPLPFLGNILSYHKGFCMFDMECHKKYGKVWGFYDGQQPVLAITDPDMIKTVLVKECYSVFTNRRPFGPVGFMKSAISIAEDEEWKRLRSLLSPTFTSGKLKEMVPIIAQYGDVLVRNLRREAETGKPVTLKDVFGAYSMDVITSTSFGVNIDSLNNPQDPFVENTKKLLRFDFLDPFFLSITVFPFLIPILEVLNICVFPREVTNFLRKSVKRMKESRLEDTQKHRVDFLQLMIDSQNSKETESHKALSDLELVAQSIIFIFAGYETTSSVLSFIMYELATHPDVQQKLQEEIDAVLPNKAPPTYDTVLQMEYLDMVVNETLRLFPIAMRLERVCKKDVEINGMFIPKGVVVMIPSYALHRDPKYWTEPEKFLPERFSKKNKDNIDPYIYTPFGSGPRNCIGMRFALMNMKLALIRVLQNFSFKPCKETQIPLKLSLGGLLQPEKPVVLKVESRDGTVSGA

[15] = Cmax in rat at 10 mg/kg, po; type: ADME, organism-based; design: dose 10 mg/kg, route oral; details: in vivo
[16] = Tmax in rat at 10 mg/kg, po; type: ADME, organism-based; design: dose 10 mg/kg, route oral; details: in vivo
[17] = Half life in rat at 10 mg/kg, po; type: ADME, organism-based; design: dose 10 mg/kg, route oral; details: in vivo
[18] = AUC in rat at 10 mg/kg, iv; type: ADME, organism-based; design: dose 10 mg/kg, route intravenous; details: plasma
[19] = Clearance in rat at 10 mg/kg, iv; type: ADME, organism-based; design: dose 10 mg/kg, route intravenous; details: in vivo
[20] = Oral bioavailability in rat at 10 mg/kg; type: ADME, organism-based; details: in vivo
[21] = target: Sodium-dependent serotonin transporter (Rattus norvegicus) (UniProt P31652); experiment: Displacement of [3H]paroxetine from SERT in rat cerebral cortex at 100 nM
Chain of Sodium-dependent serotonin transporter (Rattus norvegicus) (P31652 whole entry): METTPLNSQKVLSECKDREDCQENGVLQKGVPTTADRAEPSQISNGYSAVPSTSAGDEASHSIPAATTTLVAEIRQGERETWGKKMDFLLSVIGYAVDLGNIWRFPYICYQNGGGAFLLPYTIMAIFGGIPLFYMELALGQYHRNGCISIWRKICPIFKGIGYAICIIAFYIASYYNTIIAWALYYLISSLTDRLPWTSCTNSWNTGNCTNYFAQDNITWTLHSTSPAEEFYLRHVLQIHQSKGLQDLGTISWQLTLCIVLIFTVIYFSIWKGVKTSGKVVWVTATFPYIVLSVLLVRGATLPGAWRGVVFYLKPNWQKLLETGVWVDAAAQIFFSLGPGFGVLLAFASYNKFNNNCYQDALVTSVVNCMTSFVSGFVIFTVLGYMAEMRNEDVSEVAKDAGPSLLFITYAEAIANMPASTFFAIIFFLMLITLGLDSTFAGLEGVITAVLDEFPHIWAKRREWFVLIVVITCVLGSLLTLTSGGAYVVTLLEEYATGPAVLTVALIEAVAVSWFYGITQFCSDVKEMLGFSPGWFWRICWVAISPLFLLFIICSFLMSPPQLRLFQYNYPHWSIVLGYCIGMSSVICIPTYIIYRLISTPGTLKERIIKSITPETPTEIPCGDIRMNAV

[22] = target: T1, Sodium-dependent dopamine transporter; experiment: Inhibition of dopamine reuptake at human dopamine transporter expressed in CHO cells at 100 nM

Structure (SMILES): CNCC[C@@H](c1ccc(Cl)c(Cl)c1)n1nnc(C)n1
- ED50 (Mus musculus [1]): 22.2 mg/kg
- minimal effective dose (Mus musculus [1]; read-out: MED): 10 mg/kg
- half-life [2]: > 1 h
- IC50 [3]: 58 nM
- IC50 [4]: 143 nM
- IC50 [5]: 19.8 nM
- Activity (Mus musculus [6]): 158%
- minimal effective dose (Mus musculus [7]): 30 mg/kg
- minimal effective dose (Mus musculus [8]): 3 mg/kg
- Activity (Mus musculus [9]): 142%
- Activity (Mus musculus [10]): 134%
- Activity (Mus musculus [11]): 14.9%
- inhibition [12]: < 20%
- inhibition [13]: < 20%
- inhibition [14]: 66%
- IC50 (Cytochrome P450 1A2): > 10000 nM
- IC50 (Cytochrome P450 2C9): > 10000 nM
- IC50 (Cytochrome P450 2C19): > 10000 nM
- IC50 (Cytochrome P450 3A4): > 10000 nM
- Cmax [15]: 334 ng/mL
- Tmax [16]: 0.75 h
- half-life [17]: 5.48 h
- AUC [18]: 3830 ng·h/mL
- clearance [19]: 42 mL/min/kg
- bioavailability [20]: 43.2%
- inhibition [21]: 61.2%
- inhibition [22]: 62%
